The record followed here is ChEMBL document CHEMBL2417395, “Synthesis and biological evaluation of novobiocin analogues as potential heat shock protein 90 inhibitors” (Bioorg Med Chem, 2013).

Calls of active or inactive are those of the source. No cut-off for these calls is given here.

A word on the inhibition: it is how much of the control response was suppressed. What is called EC50 is the concentration giving half of the maximal effect. The IC50 is the point on the concentration scale where inhibition reaches its midpoint. A lower IC50 goes with higher potency.

For test [1], the system named is SK-BR-3. The experiment in a line: Cell cycle arrest in human SKBR3 cells assessed as accumulation at S phase at 25 uM after 48 hrs by flow cytometric analysis (reference value: 19 +/- 6%). In kind it is functional. In general terms: Flow cytometry measures light scatter and fluorescence of single cells or particles in a stream.
The test system of test [2] is SK-BR-3. The experiment in a line: Cell cycle arrest in human SKBR3 cells assessed as accumulation at subG1 phase at 25 uM after 48 hrs by flow cytometric analysis (reference value: 7 +/- 1%). In kind it is functional.
Test [3] relates to SK-BR-3. The experiment in a line: Cell cycle arrest in human SKBR3 cells assessed as accumulation at subG1 phase at 12.5 uM after 48 hrs by flow cytometric analysis (reference value: 7 +/- 1%). In kind it is functional.
Test [4] concerns SK-BR-3. Description: Cytotoxicity against human SKBR3 cells assessed as growth inhibition at 100 uM after 18 hrs by capillary-based flow cytometric analysis. In kind it is functional, cell-based. The procedure, abridged:
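Short-term viability: SKBR3 cells exposed overnight under the same conditions as the surface-HER2 screen, then stained with a DNA-staining viability reagent; viable cell number counted by capillary flow cytometry.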

Test [5] deals with T1, Heat shock protein HSP90 (Homo sapiens, UniProt P07900+P08238). Description: Inhibition of HSP90 in human MCF7 cells assessed as depletion of total HER2 protein level at 50 uM after 18 hrs by Western blot analysis relative to control. In kind it is cell-based. The procedure, abridged:
(§1)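 MCF-7 cells at 70% confluence treated 18 h; floating plus trypsinized cells pooled, lysed in NP-40 buffer (pH 7.4) with protease/phosphatase inhibitors; 20 µg protein on 7.5% SDS-PAGE, nitrocellulose, milk block; probed for HER2 (2.0 µg/mL monoclonal) or HSP72, alkaline-phosphatase secondary, NBT/BCIP development; Ponceau S loading check.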

Test [6] relates to SK-BR-3. Description: Cell cycle arrest in human SKBR3 cells assessed as accumulation at subG1 phase after 48 hrs by flow cytometric analysis. In kind it is functional, cell-based.
Test [7] has as its system SK-BR-3. The experiment in a line: Cell cycle arrest in human SKBR3 cells assessed as accumulation at G0/G1 phase at 25 uM after 48 hrs by flow cytometric analysis (reference value: 54 +/- 2%). In kind it is functional.
Test [8] is filed under the species Oryctolagus cuniculus. The experiment in a line: Inhibition of HSP90 in rabbit reticulocyte lysate assessed as inhibition of heat-denatured luciferase refolding after 30 mins by luminescence plate reader analysis. The procedure, abridged:
(§2)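 Rabbit reticulocyte lysate with ATP regeneration (10 mM phosphocreatine, 1 mM ATP, 17.5 IU creatine kinase) preincubated with compound 20 min on ice; firefly luciferase (100 nM) heat-denatured 40 °C 8 min, diluted 10-fold into lysate; 28 °C, triplicate aliquots luminescence-read at 0, 15, 30, 60 min; mean RLU or % of DMSO.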

The species named for test [9] is Mus musculus. Description: Inhibition of HSP90 in mouse 3T3-Y9-B12 cells assessed as activation of HSF1 at 0.78 to 25 uM after overnight incubation by GFP reporter gene assay relative to control. In kind it is cell-based. In a few lines:
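3T3-Y9-B12 mouse fibroblasts carrying a GFP gene under a minimal heat-shock element; near-confluent monolayers given serial dilutions in triplicate wells overnight, DMSO ≤0.25% vehicle, GA 0.5 µM positive control; after PBS wash, fluorescence at 485/525 nm, normalized to DMSO.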
For orientation: A reporter such as luciferase makes a cellular process visible.

The target of test [10] is T1, Heat shock protein HSP90. The experiment in a line: Inhibition of HSP90 in human SKBR3 cells assessed as aggregation of intracellular HER2 at 25 uM after 18 hrs by DAPI staining-based immunofluorescence microscopic analysis. In kind it is cell-based. Particulars: SK-BR-3. In a few lines: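 SKBR3 in chamber slides adhered overnight, treated 18 h, fixed 4% paraformaldehyde, permeabilized 1% Triton X-100, goat-serum block; anti-HER2 (20 µg/mL) then Alexa Fluor 488 secondary (2 µg/mL) on ice, DAPI nuclear counterstain; imaged at 160× with identical exposures. GA 0.5 µM positive control.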

Test [11] deals with SK-BR-3. The experiment in a line: Cell cycle arrest in human SKBR3 cells assessed as accumulation at G2/M phase at 12.5 uM after 48 hrs by flow cytometric analysis (reference value: 21 +/- 1%). In kind it is functional.
Test [12] concerns SK-BR-3. Description: Cell cycle arrest in human SKBR3 cells assessed as accumulation at G0/G1 phase at 12.5 uM after 48 hrs by flow cytometric analysis (reference value: 54 +/- 2%). In kind it is functional.
Test [13] addresses T1, Heat shock protein HSP90. The experiment in a line: Inhibition of HSP90 in human SKBR3 cells assessed as depletion of cell surface HER2 protein level at 100 uM after 18 hrs by immunofluorescence-based flow cytometric analysis relative to control. Particulars: SK-BR-3. The procedure, abridged: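 SKBR3 cells treated 18 h at 100 µM (controls: DMSO, GA 0.5 µM, NB 500 µM), trypsinized, blocked in goat serum/PBA (pH 7.6) on ice, anti-HER2 20 µg/mL 30 min then Alexa 488 secondary 2 µg/mL 20 min on ice; mean fluorescence intensity by flow cytometry, isotype antibody control.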

The subject of test [14] is SK-BR-3. The experiment in a line: Cell cycle arrest in human SKBR3 cells assessed as accumulation at subG1 phase at 12.5 to 25 uM by flow cytometric analysis. In kind it is functional, cell-based. Particulars: TDE = time-dependent effect.
In test [15] the target is T1, Heat shock protein HSP90. Description: Inhibition of HSP90 in human MCF7 cells assessed as depletion of cell surface HER2 protein level after 18 hrs by flow cytometry.
In test [16] the test system is MCF7. Description: Cytotoxicity against ER-positive human MCF7 cells expressing low level of HER2 after 3 days by MTT assay. In kind it is functional, cell-based. Particulars: MCF7, 72 h. In a few lines: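 MCF-7 seeded 2,000 cells/well, serial dilutions added after 24 h, 72 h exposure; MTT at 500 µg/mL final, 3 h at 37 °C, formazan dissolved in DMSO, absorbance 570 nm minus 650 nm background. Triplicates, at least two experiments; IC50 = concentration cutting viable signal by 50% of DMSO control.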
(Tetrazolium dyes change colour on reduction, which living cells bring about.)

Test [17] concerns SK-BR-3. The experiment in a line: Cell cycle arrest in human SKBR3 cells assessed as accumulation at G2/M phase at 25 uM after 48 hrs by flow cytometric analysis (reference value: 21 +/- 1%). In kind it is functional.
In test [18] the test system is SK-BR-3. The experiment in a line: Cytotoxicity against ER-negative human SKBR3 cells expressing high level of HER2 after 3 days by MTT assay. In kind it is functional, cell-based. Particulars: SK-BR-3, 72 h. In a few lines: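 SKBR3 cells in RPMI 1640 with 10% FBS exposed to serial dilutions for 3 days; MTT dye-reduction read-out of relative viable cell number. IC50 taken as concentration giving 50% reduction versus DMSO-treated cells.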

Test [19] deals with SK-BR-3. The experiment in a line: Cell cycle arrest in human SKBR3 cells assessed as accumulation at S phase at 12.5 uM after 48 hrs by flow cytometric analysis (reference value: 19 +/- 6%). In kind it is functional.
Test [20] relates to MCF7. The experiment in a line: Induction of HSP70 in human MCF7 cells by Western blot analysis. In kind it is cell-based. In a few lines: as §1
For test [21], the species on record is Oryctolagus cuniculus. The experiment in a line: Inhibition of HSP90 in rabbit reticulocyte lysate assessed as inhibition of heat-denatured luciferase refolding at 100 uM by luminescence plate reader analysis. Particulars: TDE = time-dependent effect. In a few lines: as §2
Test [22] deals with T1, Heat shock protein HSP90. The experiment in a line: Inhibition of HSP90 in human MCF7 cells assessed as depletion of total HER2 protein level at 12.5 to 25 uM after 18 hrs by Western blot analysis. In kind it is cell-based. The procedure, abridged: as §1
The species entered for test [23] is Oryctolagus cuniculus. Description: Inhibition of HSP90 in rabbit reticulocyte lysate assessed as inhibition of heat-denatured luciferase refolding at 0.5 uM by luminescence plate reader analysis. Particulars: TDE = time-dependent effect. In a few lines:
as §2

In test [24] the test system is SK-BR-3. Description: Cell cycle arrest in human SKBR3 cells assessed as accumulation at G2/M phase at 0.5 uM after 48 hrs by flow cytometric analysis (reference value: 21 +/- 1%). In kind it is functional.
The test system of test [25] is SK-BR-3. The experiment in a line: Cell cycle arrest in human SKBR3 cells assessed as accumulation at G0/G1 phase at 0.5 uM after 48 hrs by flow cytometric analysis (reference value: 54 +/- 2%). In kind it is functional.
The test system of test [26] is SK-BR-3. Description: Cell cycle arrest in human SKBR3 cells assessed as accumulation at subG1 phase at 0.5 uM after 48 hrs by flow cytometric analysis (reference value: 7 +/- 1%). In kind it is functional.
For test [27], the system named is SK-BR-3. The experiment in a line: Cell cycle arrest in human SKBR3 cells assessed as accumulation at S phase at 0.5 uM after 48 hrs by flow cytometric analysis (reference value: 19 +/- 6%). In kind it is functional.

`CO[C@@H]1[C@@H](OC(N)=O)[C@@H](O)[C@H](Oc2ccc3cc(NC(=O)c4cc5ccccc5[nH]4)c(=O)oc3c2C)OC1(C)C`: the Activity in test [1] was 10%; in [2], 29%; in [3], 8%; in test [6], “Dose-dependent effect”; in test [7], 56%; in test [11], 18%. For the same compound, the Activity was 58% in [12], “tde” in [14], 10% in test [17] and 17% in test [19]. In addition, the “growth inhibition (GI)” value in test [4] was “Active”. Besides, the inhibition in test [5] is 50%; in test [8], “Dose-dependent effect”; in test [13], 40%; in [21], “tde”. Moreover, the fold change (FC) in [9] was < 2. The inhibition entry in test [10] and in test [22] was “Active” throughout. In [15], the EC50 came out at 20 µM. In addition, the half-inhibitory concentration (IC50) came out at 6 µM in [16] and 10 µM in [18]. Further, the outcome in test [20] was Active.
For `COC1=C2C[C@@H](C)C[C@H](OC)[C@H](O)[C@@H](C)/C=C(\C)[C@H](OC(N)=O)[C@@H](OC)/C=C\C=C(/C)C(=O)NC(=CC1=O)C2=O` [GELDANAMYCIN], the inhibition entry in test [8] was “Dose-dependent effect”; in test [23] it was “tde”. The Activity in test [24] was 18%; in test [25] it was 65%; in test [26], 16%; in test [27], 10%.
For the compound `COc1ccc(C(=O)Nc2c(OC)c3ccc(O[C@@H]4OC(C)(C)[C@H](OC)[C@@H](OC(N)=O)[C@H]4O)c(C)c3oc2=O)cc1CC=C(C)C`, the “growth inhibition (GI)” value in [4] was “Active”. Also, the figures for the inhibition in test [5] and in [13] were 50% and 40%, respectively. Moreover, the half-maximal effective concentration (EC50) in test [15] was found to be 38 µM. The IC50 amounted to 18 µM in [16] and 19 µM in test [18].
Take `COc1ccc(C(=O)Nc2c(OC)c3ccc(O[C@@H]4OC(C)(C)[C@H](OC)[C@@H](O)[C@H]4O)c(C)c3oc2=O)cc1CC=C(C)C`: the “growth inhibition (GI)” value in test [4] was “Active”. Further, the inhibition in test [5] was determined as 50%; in [13], 40%. Further, in [15], the EC50 was 41 µM. In addition, the results for the half-maximal inhibitory concentration (IC50) in test [16] and in test [18] were 19 µM and 25 µM, respectively.
